# ARNT-TACC3 inh: disruptors of human ARNT/TACC3 interaction. AlphaScreen His-ARNT PAS-B/GST-TACC3 binding, luminescence; TACC3 fragment carries E629A point mutation. inhibition, % at 9.99 µM. 390,000 tested, 0.66% active;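 active = mean inhibition of replicates at least 50% and at least half of replicates each reaching 50%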;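 note: 0% = complete ARNT plus TACC3 wells and 100% = ARNT alone without TACC3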
# sPLA2-III inh: Blocks human group III sPLA2 activity | 370,000 tested, 0.56% active | inhibition, % at 12.2 µM | Q9NZ20 | QFRET BODIPY PC-A2 liposome hydrolysis, fluorescence;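 active = inhibition above mean plus 3 SD of compounds lying within the high and low control bounds, cut at about 19% in these data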;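 note: 0% = median of test compound wells and 100% = no enzyme DMSO wells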
# SR-BI DiI inh: inhibitors of mouse SR-BI mediated HDL lipid uptake | Q61009 | ldlA[mSR-BI] CHO cells, DiI-HDL uptake fluorescence, 3 h | inhibition, % at 12.5 µM | 320,000 tested, 0.96% active | AID 488896;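 active = mean replicate inhibition of at least 70% and a set share of replicates each scoring 70 or more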;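 note: 0% = median of neutral control wells and 100% = median of positive control wells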
# Xi reactivation: activators of X-chromosome reactivation in mouse fibroblasts; AID 743238; XiGFP mouse fibroblasts, % GFP-positive cells imaging, 3 d; cells co-treated with 5-aza-dC sensitizer; scaled so ellipticine positive control = 100%; activation, % at 7.58 µM; 360,000 tested, 0.055% active;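 active = mean normalized replicate activation at least 10% and every replicate at or above 10%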;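 note: 0% = median of on-plate neutral control wells and 100% = ellipticine 6 µM median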
#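 Assay system: SV40-immortalized XiGFP fibroblast cells, line 68-5-11; buffer or medium: DMEM plus 5-aza-dC sensitizer; compound: one concentration, pinned; timing: compounds 3 days, fix/stain 15 min at room temperature; benchmarks: positive control ellipticine, 6 µM final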
# SR-BI DiI-HDL act: SR-BI HDL lipid transfer activation; 320,000 tested, 0.096% active; activation, % at 12.5 µM; CHO ldlA[mSR-BI] cells, DiI-HDL uptake fluorescence, 3 h; 100 = double the neutral-control signal;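 active = mean replicate activation of at least 60% and every replicate at or above 60%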;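 note: 0% = median plate neutral-control signal and 100% = twice that signal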
#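 Assay system: CHO ldlA[mSR-BI] cells, LDL receptor-null, SR-BI overexpressing; medium: Ham's F12 with 0.5% BSA, HEPES 25 mM, pH 7.4; also added: DiI-HDL 10 µg/mL; timing: 3 h uptake period with compound, 37 °C; signal: DiI fluorescence, bottom read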
# NSD2 HMT inh: inhibitors of human histone methyltransferase NSD2; NSD2 peptide methylation, AlphaScreen, 120 min; inhibition, % at 12.5 µM; O96028; 310,000 tested, 0.54% active; in the data active = inhibition above about 50%
# Target sequence (O96028 whole entry, looked up): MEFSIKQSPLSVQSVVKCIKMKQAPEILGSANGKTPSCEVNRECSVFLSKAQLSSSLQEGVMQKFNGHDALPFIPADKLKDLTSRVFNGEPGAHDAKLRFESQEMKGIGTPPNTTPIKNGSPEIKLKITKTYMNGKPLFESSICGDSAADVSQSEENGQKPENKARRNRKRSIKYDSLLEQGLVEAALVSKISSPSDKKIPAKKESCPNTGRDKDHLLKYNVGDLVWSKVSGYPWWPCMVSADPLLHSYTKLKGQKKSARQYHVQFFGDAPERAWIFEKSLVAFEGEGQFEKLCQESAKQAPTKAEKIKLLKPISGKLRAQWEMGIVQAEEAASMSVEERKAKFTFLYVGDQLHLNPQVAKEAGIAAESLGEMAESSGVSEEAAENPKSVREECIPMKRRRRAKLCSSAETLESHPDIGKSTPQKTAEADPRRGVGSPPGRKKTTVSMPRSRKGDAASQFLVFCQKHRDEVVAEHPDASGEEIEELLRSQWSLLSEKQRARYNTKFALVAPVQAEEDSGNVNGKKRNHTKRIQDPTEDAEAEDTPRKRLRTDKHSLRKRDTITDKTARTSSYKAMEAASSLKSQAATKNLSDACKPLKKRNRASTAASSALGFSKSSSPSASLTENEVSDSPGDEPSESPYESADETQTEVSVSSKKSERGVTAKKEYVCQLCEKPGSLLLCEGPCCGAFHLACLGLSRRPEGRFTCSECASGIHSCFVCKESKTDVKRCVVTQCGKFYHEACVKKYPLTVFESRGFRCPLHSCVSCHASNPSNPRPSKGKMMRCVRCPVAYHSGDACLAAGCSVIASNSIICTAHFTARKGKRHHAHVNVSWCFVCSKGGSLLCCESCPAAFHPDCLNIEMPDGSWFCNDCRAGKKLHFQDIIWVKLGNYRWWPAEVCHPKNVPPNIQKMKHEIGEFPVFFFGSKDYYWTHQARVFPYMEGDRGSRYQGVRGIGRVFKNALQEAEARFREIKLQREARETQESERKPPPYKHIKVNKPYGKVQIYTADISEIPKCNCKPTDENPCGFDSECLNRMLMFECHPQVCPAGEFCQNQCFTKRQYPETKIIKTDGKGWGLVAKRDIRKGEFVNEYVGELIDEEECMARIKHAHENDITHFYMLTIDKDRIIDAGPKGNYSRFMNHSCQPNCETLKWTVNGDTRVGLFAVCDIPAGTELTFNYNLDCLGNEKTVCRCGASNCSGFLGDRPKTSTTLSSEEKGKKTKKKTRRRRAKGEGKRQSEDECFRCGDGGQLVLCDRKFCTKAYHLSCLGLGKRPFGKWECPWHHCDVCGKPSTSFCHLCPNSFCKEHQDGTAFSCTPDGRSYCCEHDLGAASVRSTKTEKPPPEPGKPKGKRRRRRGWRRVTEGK
# Numbers without * were called inactive; . = no result given. In the library only some 2% were active in any assay of this set; here they are far more common.
SMILES,ARNT-TACC3 inh,sPLA2-III inh,SR-BI DiI inh,Xi reactivation,SR-BI DiI-HDL act,NSD2 HMT inh
C/C(=N\NC(=O)c1cccc(N/N=C(\C)c2cc(O)ccc2O)c1)c1cc(O)ccc1O,10,15,85*,0,-85,2
COc1cc(NC(=O)c2cc(-c3ccccc3)nc3c2cnn3C(C)C)cc(OC)c1OC,1,.,60,.,-60,0
COc1ccccc1NC(=O)c1ccc(NC(=O)c2cc3c(s2)CCC3)cc1,-7,-2,73*,0,-73,-4
CCNC(=O)C[C@H]1CC[C@@H]2[C@@H](COc3ccc(NC(=O)c4cccc(C(F)(F)F)c4)cc3C(=O)N2C)O1,18,.,.,0,.,.
COc1cc([N+](=O)[O-])cc(/C=N/NC(=O)c2cc(C)nc3ccccc23)c1O,64*,14,14,0,-14,-2
O=C(c1oc2ccccc2c1N1CCCCC1)N1CCCCC1,40,4,78*,.,-78,.
Cc1ccc(C(=O)Cn2nnc(-c3cccs3)n2)cc1,-5,-90,.,0,.,.
O=C(c1cccs1)N1CCN(c2ccccc2)CC1,-7,2,-6,0,6,-1
COc1cccc(C(=O)N2CCN(c3ccc(N4CCOCC4)nn3)CC2)c1,-1,15,-25,0,25,13
O=C(O)CCN1C(=O)c2ccc(NC(=O)C(c3ccccc3)c3ccccc3)cc2C1=O,-2,2,-14,0,14,.
Cc1cccc(NC(=O)c2cc(-c3cc(C)cc(C)c3O)n[nH]2)c1,9,-11,72*,0,-72,-1
Cc1ccc(N2C(=O)C3C(C2=O)N2CCCN2C3c2ccccc2)cc1C (centres undefined),0,-10,6,0,-6,6
COc1cccc(/C=N/NC(=O)c2c(C)nc3ccc(Cl)cn23)c1O,12,10,120*,1,-121,-3
O=C(OCC12CC3CC(CC(C3)C1)C2)c1ccc(NCc2cc(O)ccc2O)cc1,1,29*,5,5,-5,.
